Measurements published in ChEMBL document CHEMBL4819107, “Substituted N-(4-amino-2-chlorophenyl)-5-chloro-2-hydroxybenzamide analogues potently inhibit respiratory syncytial virus (RSV) replication and RSV infection-associated inflammatory responses” (Bioorg Med Chem, 2021).

Tests used:
[1] = tested on: Respiratory syncytial virus; test: Antiviral activity against RSV infected in human A549 cells assessed as reduction in viral titer at 10 uM incubated for 15 hrs by immunostaining analysis; format: functional
In short: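 RSV long strain (propagated in HEp-2, sucrose-gradient purified) infected A549 cells at MOI 1 for 2 h. Inoculum removed, then compound at 10 μM for 15 h. Progeny virus titred by immunostaining in HEp-2 cells with biotin-conjugated goat anti-RSV antibody. Log reduction = log10 mean titer of vehicle-treated cells minus log10 mean titer with compound.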

[2] = tested on: A549; test: Cytotoxicity against human A549 cells assessed as cell death at 10 uM incubated for 15 hrs by LDH assay; format: cell-based; conditions: a549, 15 h
In short: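 A549 cells seeded at 1.5 × 10^4 cells/well. After 24 h, medium replaced with medium containing 10 μM compound and 2% FBS. At 15 h, cell damage read by luminescent LDH release assay. DMSO vehicle control; three biological replicates.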

O=C(Nc1ccc([N+](=O)[O-])cc1Cl)c1cc(Cl)ccc1O [NICLOSAMIDE]
log(activity) [1]: 1.47
Activity [2]: 24%
